Data published in PubChem BioAssay AID651654 (Broad Institute, 2012).
Screen size: about 360,000 compounds; about 740 (0.21%) were called active. What follows is part of a selection rich in actives, with near analogues and random picks from the rest. Values without a mark were called inactive.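 How the source made its calls: active means mean lysis activity across replicates of at least 80%, whatever share of replicates individually reach that level; inactive means mean lysis activity below 80%.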

Assay: fungicidal lysis via adenylate kinase leakage – AK release luminescence, single concentration, primary screen (AID 651654)
Settings: C. neoformans lysis, 4 h, at 15 µM, stronger effect = higher value, normalised: neutral wells 0, clomiphene wells 100
How it was run: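 Assay system: Cryptococcus neoformans yeast cells / Dosing: single-point compound dose / Timing: 4 h at 37 °C static, read 1 h later / Measured by: luminescence of released adenylate kinase using an AK detection reagent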

Going from `C[C@@H]1CN([C@H](C)CO)C(=O)c2cc(NC(=O)CCCCCC(=O)Nc3ccccc3N)ccc2O[C@@H]1CN(C)Cc1ccncc1` to `C[C@@H]1CN([C@@H](C)CO)C(=O)c2cc(NC(=O)CCCN(C)C)ccc2O[C@@H]1CN(C)Cc1ccncc1`, the lysis activity rises from 0.608% to 5.83%.

Compared with `COc1ccc(CN(C)C[C@@H]2OCCCC[C@H](C)Oc3ccc(NC(=O)c4ccccc4)cc3C(=O)N([C@H](C)CO)C[C@H]2C)cc1`, `COc1ccc(NC(=O)Nc2ccc3c(c2)C(=O)N([C@H](C)CO)C[C@@H](C)[C@H](CN(C)C(=O)Nc2ccc(C(F)(F)F)cc2)OCCCC[C@@H](C)O3)cc1` is higher in lysis activity: -1.71% for the first, 1.63% for the second.

Compared with `C[C@H](CO)N1C[C@H](C)[C@@H](CN(C)S(=O)(=O)c2ccc(Cl)cc2)Oc2ccc(NS(C)(=O)=O)cc2CC1=O`, `C[C@@H]1CN([C@@H](C)CO)C(=O)Cc2cc(NS(=O)(=O)c3cccs3)ccc2O[C@@H]1CN(C)S(=O)(=O)c1ccc(F)cc1` is higher in lysis activity: -5.34% for the first, -1.3% for the second.

Compared with `CCC(=O)N(C)C[C@@H]1Oc2cc(C#C[C@H](C)O)ccc2S(=O)(=O)N([C@H](C)CO)C[C@@H]1C`, `CCCC#Cc1ccc2c(c1)O[C@@H](CN(C)C(=O)c1cccnc1)[C@H](C)CN([C@H](C)CO)S2(=O)=O` is lower in lysis activity: -0.573% for the first, -4.36% for the second.

First: C[C@@H]1CN([C@H](C)CO)C(=O)c2cc(C#CC3CCCC3)cnc2O[C@H]1CN(C)S(C)(=O)=O
Second: COCC#Cc1cnc2c(c1)C(=O)N([C@@H](C)CO)C[C@H](C)[C@@H](CN(C)Cc1ccccc1)O2
The lysis activity of the first is higher: -1.11% for the first, -2.83% for the second.

Going from `C[C@@H]1CN([C@H](C)CO)C(=O)CCCn2nncc2CO[C@@H]1CN(C)C` to `Cc1cccc(CN(C)C[C@@H]2OCc3cn(nn3)CCCC(=O)N([C@@H](C)CO)C[C@H]2C)c1`, the lysis activity rises from -1.91% to -1.37%.

Compared with `COc1ccc(S(=O)(=O)N2C[C@H](O)COC[C@@H]3O[C@H](CC(=O)NCCN4CCCCC4)CC[C@H]32)cc1`, `Cn1cnc(CCNC(=O)C[C@@H]2CC[C@@H]3[C@H](COC[C@@H](O)CN3C(=O)Nc3ccccc3)O2)c1` is higher in lysis activity: 0.16% for the first, 1.75% for the second.

Compared with `CCCNC(=O)N1C[C@H](C)[C@@H](OC)CN(C)C(=O)c2ccc(NS(C)(=O)=O)cc2OC[C@@H]1C`, `CO[C@@H]1CN(C)C(=O)c2ccc(NS(C)(=O)=O)cc2OC[C@@H](C)N(CC2CC2)C[C@@H]1C` is higher in lysis activity: 0.827% for the first, 2.22% for the second.

Compared with `COCC(=O)Nc1ccc2c(c1)C(=O)N(C)[C@@H]1CC[C@@H](CC(=O)NCc3cccc(F)c3)O[C@@H]1CO2`, `COC(=O)C[C@@H]1CC[C@@H]2[C@H](COc3ccc(NC(=O)Nc4cccc(F)c4)cc3C(=O)N2C)O1` is higher in lysis activity: 1.56% for the first, 5.11% for the second.

Compared with `CC(C)NC(=O)N[C@@H]1C=C[C@@H](CC(=O)N2CCCCC2)O[C@@H]1CO`, `CC(C)NC(=O)N[C@H]1CC[C@H](CC(=O)NC2Cc3ccccc3C2)O[C@H]1CO` is lower in lysis activity: 1.39% for the first, -0.817% for the second.

Compared with `C[C@@H]1CN([C@@H](C)CO)C(=O)c2cc(NC(=O)C3CCCCC3)ccc2O[C@@H]1CN(C)Cc1ccc(C(=O)O)cc1`, `C[C@H](CO)N1C[C@H](C)[C@H](CN(C)C(=O)Nc2ccc(C(F)(F)F)cc2)Oc2ccc(NC(=O)C3CC3)cc2C1=O` is higher in lysis activity: -4.67% for the first, 8.67% for the second.

First: Cc1ccc(-c2cnc3c(c2)C(=O)N([C@@H](C)CO)C[C@H](C)[C@H](CN(C)C(=O)c2cccnc2)O3)cc1
Second: CCC(=O)N(C)C[C@@H]1Oc2ncc(C#CCc3ccccc3)cc2C(=O)N([C@H](C)CO)C[C@H]1C
The lysis activity of the first is lower: -0.96% for the first, 1.55% for the second.

First: COC(=O)C[C@@H]1C[C@H]2c3cc(NC(=O)Nc4ccc(F)cc4)ccc3O[C@H]2[C@@H](CO)O1
Second: O=C(C[C@@H]1C[C@H]2c3cc(NC(=O)Nc4ccccc4)ccc3O[C@H]2[C@@H](CO)O1)NCc1cccnc1
The lysis activity of the first is lower: -7.03% for the first, -4.19% for the second.

Going from `COc1ccc(CN2[C@@H](CO)[C@@H]3c4ccccc4N(C(=O)Nc4ccccc4)C[C@@H]32)cc1` to `O=C(Nc1ccccc1)c1cc2ccccc2[nH]1`, the lysis activity falls from 0.269% to -9.41%.

First: C[C@H](CO)N1C[C@H](C)[C@H](CN(C)S(C)(=O)=O)Oc2ccc(NC(=O)Nc3ccc(F)cc3)cc2C1=O
Second: C[C@@H]1CN([C@@H](C)CO)C(=O)c2cccc(NC(=O)Nc3ccc(C(F)(F)F)cc3)c2O[C@@H]1CN(C)S(=O)(=O)c1ccc(F)cc1
The lysis activity of the first is lower: 0.358% for the first, 28.4% for the second.

First: C#CCN1C(Cc2ccccc2)C(=O)O[C@H](C2CCCCC2)[C@@H]1/C=C/C1CC1 (some centres undefined)
Second: CCN(C[C@H]1[C@H](c2ccccc2)[C@H](CO)N1C(=O)C1CC1)C(=O)NC1CCCC1
The lysis activity of the first is higher: 5.01% for the first, 3.3% for the second.

Going from `CO[C@@H]1CN(C)C(=O)c2cc(NC(C)=O)ccc2OC[C@H](C)N(CC2CCCCC2)C[C@@H]1C` to `CO[C@H]1CN(C)C(=O)c2ccc(NC(=O)Cc3ccccc3)cc2OC[C@@H](C)N(C(C)=O)C[C@H]1C`, the lysis activity rises from -3.61% to 69.9%.

Going from `CC(OC(=O)c1cc2ccccc2[nH]1)C(=O)N(C)c1ccccc1` (centres undefined) to `CCCNC(=O)N1[C@H](CNC(=O)c2cccc(F)c2)[C@H](c2ccccc2)[C@@H]1CO`, the lysis activity rises from -1.83% to -0.391%.

First: CO[C@H]1CN(C)C(=O)c2cc(NS(=O)(=O)CC(F)(F)F)ccc2OC[C@@H](C)N(Cc2nccs2)C[C@@H]1C
Second: CCC(=O)N1C[C@@H](C)[C@H](OC)CN(C)C(=O)c2ccc(NC(=O)c3ccc(F)cc3)cc2OC[C@@H]1C
The lysis activity of the first is higher: 0.476% for the first, -5.87% for the second.

Compared with `CN1c2ccc(C3=CCCCC3)cc2[C@H]2[C@H](CCN2S(=O)(=O)c2ccccc2)[C@@H]1CO`, `CC(=O)N1[C@H](CO)[C@@H](c2ccc(-c3ccccc3)cc2)[C@H]1CNC(=O)C1CC1` is higher in lysis activity: 0.27% for the first, 73.3% for the second.

Going from `O=C(C1CCC1)N1CCCCN2[C@H](CO)[C@H](c3ccc(-c4cccc(F)c4)cc3)[C@H]2C1` to `CC(=O)N1[C@H](CO)[C@@H](c2ccc(-c3ccc(F)cc3)cc2)[C@H]1CNC(=O)C1CC1`, the lysis activity falls from 4.53% to -1.15%.

Compared with `COc1cccc(NC(=O)C[C@H]2CC[C@@H]3[C@@H](COc4ccc(NC(=O)C5CCOCC5)cc4C(=O)N3C)O2)c1`, `CCCNC(=O)C[C@H]1C[C@@H]2c3cc(NC(=O)C4CCOCC4)ccc3O[C@@H]2[C@H](CO)O1` is higher in lysis activity: 1.2% for the first, 1.8% for the second.

Going from `COc1ccccc1C#Cc1ccc2c(c1)O[C@H](CN(C)Cc1cccnc1)[C@@H](C)CN([C@H](C)CO)S2(=O)=O` to `C[C@H](CO)N1C[C@H](C)[C@@H](CN(C)C)Oc2cc(C#Cc3ccccc3)ccc2S1(=O)=O`, the lysis activity falls from 3.3% to 0.917%.

Going from `CN(C)C(=O)C[C@H]1CC[C@@H](NC(=O)C2CC2)[C@@H](CO)O1` to `O=C(C[C@H]1CC[C@H](NC(=O)C2CCC2)[C@@H](CO)O1)Nc1nccs1`, the lysis activity rises from -0.137% to 5.79%.

First: C[C@@H]1CCCCO[C@H](CN(C)C(=O)NC2CCCCC2)[C@@H](C)CN([C@H](C)CO)C(=O)c2cc(NS(C)(=O)=O)ccc2O1
Second: C[C@@H]1CN([C@@H](C)CO)C(=O)c2cc(NS(=O)(=O)c3cn(C)cn3)ccc2O[C@@H](C)CCCCO[C@@H]1CN(C)Cc1ccncc1
The lysis activity of the first is higher: 3.91% for the first, -2.55% for the second.

First: C/C=C/c1ccc([C@H]2[C@@H](CNC(=O)NC(C)C)N(C(=O)C3CCC3)[C@H]2CO)cc1
Second: CC(=O)N1[C@H](CN(CC2CCC2)C(=O)CN(C)C)[C@@H](c2ccccc2)[C@@H]1CO
The lysis activity of the first is higher: -1.4% for the first, -2.74% for the second.

First: CO[C@@H](CN(C)C(=O)Nc1ccc(F)cc1)[C@H](C)CN(Cc1ccccc1Cl)[C@@H](C)CO
Second: CO[C@@H](CN(C)C(=O)c1cnccn1)[C@@H](C)CN([C@@H](C)CO)S(=O)(=O)c1ccc(F)cc1
The lysis activity of the first is lower: 13.4% for the first, 59.1% for the second.

First: C/C=C/c1ccc2c(c1)O[C@@H](CN(C)S(=O)(=O)c1ccc(F)cc1)[C@@H](C)CN([C@H](C)CO)S2(=O)=O
Second: COc1cccc(S(=O)(=O)N[C@H]2CC[C@@H](CC(=O)NCc3ccc(F)cc3)O[C@@H]2CO)c1
The lysis activity of the first is lower: 3% for the first, 3.95% for the second.

First: C[C@@H]1CN([C@H](C)CO)C(=O)CCCn2cc(nn2)CO[C@@H]1CN(C)Cc1ccccc1C(=O)O
Second: C[C@H](CO)N1C[C@H](C)[C@@H](CN(C)Cc2ccccc2C(F)(F)F)OCc2cn(nn2)CCCC1=O
The lysis activity of the first is higher: -0.638% for the first, -8.12% for the second.

Going from `COc1ccccc1S(=O)(=O)N[C@@H]1CC[C@@H](CCn2cc(C3CCCCC3)nn2)O[C@H]1CO` to `COc1ccccc1NC(=O)N[C@H]1CC[C@H](CCn2cc(-c3cccnc3)nn2)O[C@@H]1CO`, the lysis activity falls from 18.5% to -0.992%.

With `COc1ccc(C2=Nc3ccccc3NC(=O)C2N(C(=O)c2cc3ccccc3[nH]2)c2ccccc2)cc1` (centres undefined) the lysis activity was 101% (active).
With `O=C(NC[C@@H]1[C@@H](c2ccccc2)[C@H](CO)N1C(=O)C1CCC1)NC1CCCC1` the lysis activity was 94.8% (active).
In the case of `CC(=O)N1[C@H](CO)[C@H](c2ccc(-c3ccccc3)cc2)[C@H]1CNC(=O)C1CC1`, the lysis activity is reported as 90.2% (active).
For `Cc1ccccc1CN(C)C[C@H]1OCc2cn(nn2)CCCC(=O)N([C@@H](C)CO)C[C@H]1C`, the lysis activity was 96.6% (active).
